Source: ChEMBL document CHEMBL1135535, “Discovery and optimization of a series of carbazole ureas as NPY5 antagonists for the treatment of obesity” (J Med Chem, 2002)

Tests used:
Salmonella typhimurium [1] = assay: Ames activity in TA 98+S9, expressed as maximum fold increase in mutation frequency; format: functional, Salmonella enterica subsp. enterica serovar Typhimurium
Summary of the method: (§1)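 Salmonella typhimurium TA98 plate incorporation assay with S9 mix. The S9 is the postmitochondrial fraction of livers from Aroclor 1254-treated Sprague–Dawley rats, supplemented with cofactors for NADPH generation. Tested across 6–2000 μg/plate. The value is the maximum increase in mutation frequency relative to background across that dose range.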

[2] = biological target: T1, Neuropeptide Y receptor type 5 (Homo sapiens, UniProt Q15761); assay: Binding affinity to the human Neuropeptide Y receptor Y5 (NPY5)
T1 sequence (Q15761 whole entry): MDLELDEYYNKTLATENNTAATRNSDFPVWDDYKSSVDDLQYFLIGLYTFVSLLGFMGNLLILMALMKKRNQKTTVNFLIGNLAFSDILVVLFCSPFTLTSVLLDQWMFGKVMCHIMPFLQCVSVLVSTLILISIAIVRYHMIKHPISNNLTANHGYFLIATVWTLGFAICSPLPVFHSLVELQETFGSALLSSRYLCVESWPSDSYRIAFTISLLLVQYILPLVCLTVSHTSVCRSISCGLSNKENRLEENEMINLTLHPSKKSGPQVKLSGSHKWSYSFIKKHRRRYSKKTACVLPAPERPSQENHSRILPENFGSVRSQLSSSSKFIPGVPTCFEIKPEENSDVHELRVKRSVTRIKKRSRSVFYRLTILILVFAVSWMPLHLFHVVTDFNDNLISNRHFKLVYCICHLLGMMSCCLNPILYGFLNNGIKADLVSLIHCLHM
Summary of the method: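 Membranes from Hi5 insect cells infected 48 h with baculovirus carrying rat or human NPY-5 receptor, prepared by sonication in hypotonic Tris/EDTA/sucrose buffer and harvested on a 41% sucrose cushion. 0.01 µCi [125I]PYY incubated with membranes and compound in HEPES buffer (CaCl2, MgCl2, 0.5% BSA, pH 7.4) for 2 h at room temperature. Filtered onto PEI-treated GF/C plates, then scintillation counted.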

Salmonella typhimurium [3] = assay: Ames activity in TA 98+S9, expressed as maximum fold increase in mutation frequency; NI means no increase; format: functional, organism-based; conditions: Salmonella enterica subsp. enterica serovar Typhimurium; summary of the method: as §1
Rattus norvegicus [4] = assay: Concentration of compound in rat whole brain after oral dosing at 2 mg/kg after 90 min; format: functional, organism-based; parameters: dose 2 mg/kg
Summary of the method: (§2)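 Single oral dose of 2 mg/kg to rats. Plasma, whole brain and CSF concentrations were measured at 90 min.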

Rattus norvegicus [5] = assay: Concentration of compound in rat plasma after oral dosing at 2 mg/kg after 90 min; format: functional, organism-based; parameters: dose 2 mg/kg; summary of the method: as §2
Rattus norvegicus [6] = assay: Concentration of compound in rat CSF after oral dosing at 2 mg/kg after 90 min; format: functional, organism-based; parameters: dose 2 mg/kg; summary of the method: as §2
[7] = Percent inhibition of 5-HT2b and adenosine transport at 10 uM Y1, Y2, Y4 and 80 other receptors at > 10 uM; format: functional
Summary of the method: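 Selectivity screen with compound tested at 10 µM for binding to 5HT2b receptor and for inhibition of adenosine transport. Y1, Y2, Y4 and 80 other receptors were also screened. Human Y1, Y2 and Y4 membranes came from SK-N-MC cells, KAN-TS cells and stable Y4-expressing CHO cells, using the [125I]PYY filtration binding format.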

[8] = Clearance level at a dose 10 umol/kg administered intravenously; format: ADME, organism-based; conditions: in vivo, iv
[9] = biological target: T1, Neuropeptide Y receptor type 5; assay: The compound was evaluated in vitro for: human Neuropeptide Y receptor Y5 functional antagonism
[10] = Volume of distribution of compound at a dose 10 umol/kg was administered intravenously; format: ADME, organism-based; conditions: in vivo, iv, read-out: Vss
[11] = Half-life of compound at a dose 30 umol/kg administered orally; format: ADME, organism-based; conditions: in vivo, po
[12] = Tmax of compound at a dose 30 umol/kg administered orally; format: ADME, organism-based; conditions: in vivo, po
[13] = biological target: T1, Neuropeptide Y receptor type 5; assay: Compound was evaluated for functional antagonism of Neuropeptide Y receptor Y5 activity in cellular Ca flux
[14] = Maximum concentration of compound at a dose 30 umol/kg administered orally; format: ADME, organism-based; parameters: dose 30 umol/kg, route oral; conditions: in vivo, po
[15] = Half-life of compound at a dose 10 umol/kg was administered intravenously; format: ADME, organism-based; conditions: in vivo, iv
[16] = Bioavailability of compound at a dose 30 umol/kg administered orally; format: ADME, organism-based; conditions: eutheria, in vivo, po, at 30 µmol/kg

## CN(C)S(=O)(=O)n1c2ccccc2c2cc(N)ccc21
Salmonella typhimurium [1]
  Max fold increase: 39

## Nc1ccc2c(c1)c1ccccc1n2C1CCOC1 (stereo unspecified)
Salmonella typhimurium [1]
  Mutation frequency: 66

## CN(C)S(=O)(=O)n1c2ccccc2c2cc(NC(=O)CCc3ccncc3)ccc21
[2]
  IC50: 8 nM

## CCn1c2ccccc2c2cc(N(C)C(=O)CCc3ccncc3)ccc21
[2]
  IC50: 2200 nM

## Cc1c(N)cc(C)c2c1c1ccccc1n2C(C)C
Salmonella typhimurium [3]
  NI: no increase

## CC(=O)n1c2ccccc2c2cc(NC(=O)CCc3ccncc3)ccc21
[2]
  IC50: 3 nM

## CC(C)n1c2ccccc2c2c(F)c(N)c(F)cc21
Salmonella typhimurium [1]
  Mutation frequency: 2

## O=C(CSc1ccncc1)Nc1ccc(C(=O)c2ccccc2)cc1
[2]
  IC50: 350 nM

## CC(C)n1c2ccccc2c2cc(NC(=O)CCc3ccncc3)ccc21
[2]
  IC50: 1 nM

## CC(C)n1c2ccccc2c2cc(N)ccc21
Salmonella typhimurium [1]
  Mutation frequency: 3

## CCn1c2ccccc2c2cc(NC(=O)N3CCOCC3)ccc21
[2]
  IC50: 7 nM
Rattus norvegicus [4]
  Concentration: 500 nM
Rattus norvegicus [5]
  Concentration: 740 nM
Rattus norvegicus [6]
  Concentration: 17 nM

## CCOc1c(N)ccc2c1c1ccccc1n2C(C)C
Salmonella typhimurium [3]
  NI: no increase

## CS(=O)(=O)n1c2ccccc2c2cc(NC(=O)N3CCOCC3)ccc21
[2]
  IC50: 15 nM

## Cc1c(NC(=O)N2CCOCC2)ccc2c1c1ccccc1n2C(C)C
[7]
  inhibition: 70%
[8]
  clearance: 1.33 mL/min/kg
[9]
  IC50: 37 nM
[2]
  IC50: 3 nM
[10]
  Vd: 0.41 L/kg
[11]
  half-life: 6.4 h
[12]
  Tmax: 1 h
[13]
  IC50: 6 nM
[14]
  Cmax: 35 µM
[15]
  half-life: 3.7 h
[16]
  bioavailability: 76%

## Cc1c(N)ccc2c1c1ccccc1n2C(C)C
Salmonella typhimurium [3]
  NI: no increase

## CC(C)(C)Cn1c2ccccc2c2cc(N)ccc21
Salmonella typhimurium [1]
  Mutation frequency: 5

## CCn1c2ccccc2c2cc(CNC(=O)Cc3ccncc3)ccc21
[2]
  IC50: 3400 nM

## CC(C)n1c2ccccc2c2cc(N)c(Cl)cc21
Salmonella typhimurium [1]
  Mutation frequency: 43

## O=C(Nc1ccc2c(c1)c1ccccc1n2C1CCOC1)N1CCOCC1 (stereo unspecified)
[2]
  IC50: 40 nM

## CC(C)n1c2ccc(N)cc2c2cc(F)ccc21
Salmonella typhimurium [1]
  Mutation frequency: 15

## CC(C)n1c2ccc(F)cc2c2cc(NC(=O)N3CCOCC3)ccc21
[2]
  IC50: 3 nM

## CC(C)c1c(NC(=O)N2CCOCC2)ccc2c1c1ccccc1n2C(C)C
[2]
  IC50: 770 nM

## CCn1c2ccccc2c2c(NC(=O)CCc3ccncc3)cccc21
[2]
  IC50: > 10000 nM
